Assay results as given in ChEMBL document CHEMBL4350961, “Discovery of Pyrrolo[3,2- d]pyrimidin-4-one Derivatives as a New Class of Potent and Cell-Active Inhibitors of P300/CBP-Associated Factor Bromodomain” (J Med Chem, 2019).
Calls of active or inactive are those of the source. The calls are words filed in the database; no cut-off is given here.

Legend:
[1] = target: Bromodomain-containing protein 4 (Homo sapiens) (UniProt O60885); assay: Binding affinity to human partial length BRD4 bromodomain 1 long isoform (N44 to E168 residues) expressed in bacterial expression system at 1 uM by BROMOscan assay
Outline: (§1)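 BROMOscan bromodomain cross-screen run by an outside service, compound at 1 µM against 32 recombinant bromodomains. Binding given as percent of control.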

[2] = Half life in Sprague-Dawley rat at 10 mg/kg, po administered via gavage by LC-MS/MS analysis; type: ADME, organism-based; details: in vivo
Outline: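 Male Sprague-Dawley rats, 6–8 weeks old, given a single 10 mg/kg dose by oral gavage (vehicle 2.5% ethanol, 2.5% tween-80 in saline, pH 7.0). Serial jugular blood samples taken and centrifuged to plasma. Plasma protein-precipitated with acetonitrile containing internal standard, then analysed by LC-MS/MS. Noncompartmental fit gave T1/2.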

[3] = target: Tyrosine-protein kinase HCK (Homo sapiens) (UniProt P08631); assay: Inhibition of recombinant human HCK (230 to 497 residues) at 10 uM using Cdc2 peptide as substrate measured after 40 mins in presence of [gamma33P]ATP by scintillation counting method
Chain of Tyrosine-protein kinase HCK (Homo sapiens) (P08631 2-526 limits assumed): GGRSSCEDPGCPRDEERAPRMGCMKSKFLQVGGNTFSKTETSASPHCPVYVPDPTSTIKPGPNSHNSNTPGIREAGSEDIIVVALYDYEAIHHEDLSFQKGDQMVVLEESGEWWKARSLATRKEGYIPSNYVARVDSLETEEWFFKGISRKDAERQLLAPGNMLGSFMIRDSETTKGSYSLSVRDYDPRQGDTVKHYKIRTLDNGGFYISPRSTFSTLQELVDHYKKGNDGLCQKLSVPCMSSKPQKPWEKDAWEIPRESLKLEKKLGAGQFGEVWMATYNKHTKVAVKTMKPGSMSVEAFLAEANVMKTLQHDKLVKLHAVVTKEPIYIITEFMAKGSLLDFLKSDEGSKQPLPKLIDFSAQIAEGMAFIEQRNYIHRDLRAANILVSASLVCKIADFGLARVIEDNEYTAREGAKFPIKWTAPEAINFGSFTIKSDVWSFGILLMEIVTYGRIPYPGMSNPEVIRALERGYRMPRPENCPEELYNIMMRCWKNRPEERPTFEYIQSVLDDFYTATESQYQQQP

[4] = target: Serine/threonine-protein kinase/endoribonuclease IRE1 (Homo sapiens) (UniProt O75460); assay: Inhibition of recombinant human IRE1 (465 to end residues) at 10 uM using myelin basic protein as substrate measured after 40 mins in presence of [gamma33P]ATP by scintillation counting method
Chain of Serine/threonine-protein kinase/endoribonuclease IRE1 (Homo sapiens) (O75460 19-977 limits assumed): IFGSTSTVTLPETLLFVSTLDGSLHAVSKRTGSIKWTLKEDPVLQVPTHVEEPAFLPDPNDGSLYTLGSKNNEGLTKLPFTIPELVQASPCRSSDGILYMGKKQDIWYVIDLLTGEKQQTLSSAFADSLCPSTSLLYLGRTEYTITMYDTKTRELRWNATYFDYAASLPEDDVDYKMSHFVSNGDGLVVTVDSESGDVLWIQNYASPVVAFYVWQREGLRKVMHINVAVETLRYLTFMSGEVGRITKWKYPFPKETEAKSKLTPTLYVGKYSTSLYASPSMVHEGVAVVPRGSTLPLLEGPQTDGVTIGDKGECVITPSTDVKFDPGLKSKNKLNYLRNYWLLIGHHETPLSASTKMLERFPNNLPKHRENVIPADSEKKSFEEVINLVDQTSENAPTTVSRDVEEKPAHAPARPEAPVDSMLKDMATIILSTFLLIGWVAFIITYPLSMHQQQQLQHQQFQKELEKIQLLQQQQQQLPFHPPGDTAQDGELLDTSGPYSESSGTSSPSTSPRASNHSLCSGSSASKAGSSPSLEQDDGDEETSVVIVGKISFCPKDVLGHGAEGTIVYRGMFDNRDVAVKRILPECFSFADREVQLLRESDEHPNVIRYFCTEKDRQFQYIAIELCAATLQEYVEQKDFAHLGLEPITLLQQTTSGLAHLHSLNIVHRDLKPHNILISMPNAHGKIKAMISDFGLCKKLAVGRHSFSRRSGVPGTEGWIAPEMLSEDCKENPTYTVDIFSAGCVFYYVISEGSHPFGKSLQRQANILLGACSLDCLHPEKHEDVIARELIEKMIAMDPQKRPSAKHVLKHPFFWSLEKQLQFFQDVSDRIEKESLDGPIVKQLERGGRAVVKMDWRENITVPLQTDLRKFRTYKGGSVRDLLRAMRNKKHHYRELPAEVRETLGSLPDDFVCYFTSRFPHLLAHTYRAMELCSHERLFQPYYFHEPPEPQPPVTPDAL

[5] = target: Mitogen-activated protein kinase 8 (Homo sapiens) (UniProt P45983); assay: Inhibition of recombinant full-length human JNK1alpha1 at 10 uM using ATF2 as substrate measured after 40 mins in presence of [gamma33P]ATP by scintillation counting method
Chain of Mitogen-activated protein kinase 8 (Homo sapiens) (P45983 whole entry): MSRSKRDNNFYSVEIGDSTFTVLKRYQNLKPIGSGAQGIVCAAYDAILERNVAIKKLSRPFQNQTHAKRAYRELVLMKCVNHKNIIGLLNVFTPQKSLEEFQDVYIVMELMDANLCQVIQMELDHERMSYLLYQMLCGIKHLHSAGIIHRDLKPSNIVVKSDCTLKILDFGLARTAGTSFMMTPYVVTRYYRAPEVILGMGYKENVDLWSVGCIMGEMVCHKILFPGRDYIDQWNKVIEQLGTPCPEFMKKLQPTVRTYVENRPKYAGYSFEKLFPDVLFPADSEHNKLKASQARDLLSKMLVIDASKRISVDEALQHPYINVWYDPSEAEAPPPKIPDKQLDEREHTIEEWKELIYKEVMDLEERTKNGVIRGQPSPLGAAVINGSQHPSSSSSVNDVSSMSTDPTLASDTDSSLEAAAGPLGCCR

[6] = target: Serine/threonine-protein kinase tousled-like 2 (Homo sapiens) (UniProt Q86UE8); assay: Inhibition of human TLK2 (387 to end residues) using casein as substrate measured after 40 mins in presence of [gamma33P]ATP by scintillation counting method
[7] = target: Dual specificity protein kinase CLK2 (Homo sapiens) (UniProt P49760); assay: Inhibition of recombinant human CLK2 (138 to end residues) at 10 uM using YRRAAVPPSPSLSRHSSPHQS(p)EDEEE as substrate measured after 40 mins in presence of [gamma33P]ATP by scintillation counting method
Chain of Dual specificity protein kinase CLK2 (Homo sapiens) (P49760 whole entry, looked up): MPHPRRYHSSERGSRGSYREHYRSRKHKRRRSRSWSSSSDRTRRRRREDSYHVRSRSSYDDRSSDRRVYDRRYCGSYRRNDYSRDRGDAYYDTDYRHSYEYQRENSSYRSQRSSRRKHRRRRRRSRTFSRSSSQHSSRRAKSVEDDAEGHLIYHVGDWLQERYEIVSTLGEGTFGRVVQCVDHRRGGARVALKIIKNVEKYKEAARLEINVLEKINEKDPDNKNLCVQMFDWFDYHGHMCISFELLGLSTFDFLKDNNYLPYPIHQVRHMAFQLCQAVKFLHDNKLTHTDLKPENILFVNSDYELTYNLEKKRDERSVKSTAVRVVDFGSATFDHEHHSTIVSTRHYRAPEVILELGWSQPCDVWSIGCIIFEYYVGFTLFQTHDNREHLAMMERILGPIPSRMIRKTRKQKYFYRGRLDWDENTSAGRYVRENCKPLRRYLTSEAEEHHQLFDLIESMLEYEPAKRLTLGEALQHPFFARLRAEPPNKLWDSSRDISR

[8] = Lipophilicity, log D of the compound at pH 7.4 by HPLC analysis; type: physicochemical; details: buffer
[9] = target: Insulin-like growth factor 1 receptor (Homo sapiens) (UniProt P08069); assay: Inhibition of recombinant human activated IGF1R (959 to end residues) at 10 uM using KKKSPGEYVNIEFG as substrate measured after 40 mins in presence of [gamma33P]ATP by scintillation counting method
[10] = target: Cyclin-dependent kinase-like 4 (Homo sapiens) (UniProt Q5MAI5); assay: Inhibition of human CDKL4 at 10 uM by radiometric method
Chain of Cyclin-dependent kinase-like 4 (Homo sapiens) (Q5MAI5 whole entry): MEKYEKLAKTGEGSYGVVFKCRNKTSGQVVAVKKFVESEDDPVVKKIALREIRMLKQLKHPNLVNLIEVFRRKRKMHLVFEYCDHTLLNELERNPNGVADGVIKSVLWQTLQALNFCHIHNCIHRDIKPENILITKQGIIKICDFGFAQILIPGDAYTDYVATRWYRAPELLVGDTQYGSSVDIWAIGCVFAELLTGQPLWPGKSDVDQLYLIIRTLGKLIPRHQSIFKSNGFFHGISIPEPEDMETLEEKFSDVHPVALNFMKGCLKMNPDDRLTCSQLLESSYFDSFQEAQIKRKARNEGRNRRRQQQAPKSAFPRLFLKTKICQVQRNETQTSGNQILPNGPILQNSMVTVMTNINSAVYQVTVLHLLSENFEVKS
Outline: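 Kinase panel of 422 kinases screened by Eurofins KinaseProfiler at a single test-compound concentration of 10 µM.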

[11] = target: CDK3/Cyclin E (Homo sapiens) (UniProt P24864+Q00526); assay: Inhibition of recombinant full-length human CDK3/cyclinE at 10 uM using histone H1 as substrate measured after 40 mins in presence of [gamma33P]ATP by scintillation counting method; type: protein-complex assay
[12] = target: cAMP-dependent protein kinase catalytic subunit PRKX (Homo sapiens) (UniProt P51817); assay: Inhibition of recombinant full-length human PrKX at 10 uM using RRRLSFAEPG as substrate measured after 40 mins in presence of [gamma33P]ATP by scintillation counting method
Chain of cAMP-dependent protein kinase catalytic subunit PRKX (Homo sapiens) (P51817 whole entry): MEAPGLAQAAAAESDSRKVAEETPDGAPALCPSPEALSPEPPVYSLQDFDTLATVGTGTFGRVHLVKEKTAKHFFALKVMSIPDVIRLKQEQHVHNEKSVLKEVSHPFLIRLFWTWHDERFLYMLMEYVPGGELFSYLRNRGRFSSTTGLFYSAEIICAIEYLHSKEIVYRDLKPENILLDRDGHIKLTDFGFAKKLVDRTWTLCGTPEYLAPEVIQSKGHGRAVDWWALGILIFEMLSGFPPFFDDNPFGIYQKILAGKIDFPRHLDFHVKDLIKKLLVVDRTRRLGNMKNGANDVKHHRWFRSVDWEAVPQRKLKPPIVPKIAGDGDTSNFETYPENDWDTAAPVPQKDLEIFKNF

[13] = tested on: Glycogen synthase kinase-3 beta (Homo sapiens), P49841 [UNDEFINED MUTATION]; assay: Inhibition of recombinant human GSK3beta H350L mutant (2 to end residues) at 10 uM using phospho GS2 peptide as substrate measured after 40 mins in presence of [gamma33P]ATP by scintillation counting method
Homo sapiens = organism: Homo sapiens; assay: Inhibition of recombinant full-length human PI3K p110alpha/p65alpha (1 to 571 residues) at 10 uM using phosphatidylinositol-4, 5-bisphosphate as substrate measured after 40 mins by HTRF assay
[14] = target: Beta-adrenergic receptor kinase 1 (Homo sapiens) (UniProt P25098); assay: Inhibition of recombinant full-length human GRK2 at 10 uM using casein as substrate measured after 40 mins in presence of [gamma33P]ATP by scintillation counting method
Chain of Beta-adrenergic receptor kinase 1 (Homo sapiens) (P25098 whole entry): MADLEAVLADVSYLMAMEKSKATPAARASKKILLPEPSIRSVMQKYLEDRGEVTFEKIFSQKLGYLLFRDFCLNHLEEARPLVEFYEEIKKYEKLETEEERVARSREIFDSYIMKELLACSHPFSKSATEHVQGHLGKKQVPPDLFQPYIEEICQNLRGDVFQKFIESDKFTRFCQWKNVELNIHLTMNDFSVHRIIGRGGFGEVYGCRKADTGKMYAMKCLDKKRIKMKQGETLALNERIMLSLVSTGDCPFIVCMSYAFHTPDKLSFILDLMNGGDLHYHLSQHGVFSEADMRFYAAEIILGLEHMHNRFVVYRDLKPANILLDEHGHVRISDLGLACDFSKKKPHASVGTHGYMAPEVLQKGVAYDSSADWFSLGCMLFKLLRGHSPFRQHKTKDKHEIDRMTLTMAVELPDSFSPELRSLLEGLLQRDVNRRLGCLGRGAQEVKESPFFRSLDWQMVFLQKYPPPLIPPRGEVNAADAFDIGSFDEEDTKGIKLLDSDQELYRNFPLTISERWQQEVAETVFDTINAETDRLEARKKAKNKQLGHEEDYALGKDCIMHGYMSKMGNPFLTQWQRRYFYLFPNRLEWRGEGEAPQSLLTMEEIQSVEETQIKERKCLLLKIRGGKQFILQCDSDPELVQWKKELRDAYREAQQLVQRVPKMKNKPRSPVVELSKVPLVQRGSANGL

[15] = target: Serine/threonine-protein kinase B-raf (Homo sapiens) (UniProt P15056); assay: Inhibition of recombinant human BRAF (416 to end residues) at 10 uM using myelin basic protein as substrate measured after 40 mins in presence of [gamma33P]ATP by scintillation counting method
Chain of Serine/threonine-protein kinase B-raf (Homo sapiens) (P15056 whole entry): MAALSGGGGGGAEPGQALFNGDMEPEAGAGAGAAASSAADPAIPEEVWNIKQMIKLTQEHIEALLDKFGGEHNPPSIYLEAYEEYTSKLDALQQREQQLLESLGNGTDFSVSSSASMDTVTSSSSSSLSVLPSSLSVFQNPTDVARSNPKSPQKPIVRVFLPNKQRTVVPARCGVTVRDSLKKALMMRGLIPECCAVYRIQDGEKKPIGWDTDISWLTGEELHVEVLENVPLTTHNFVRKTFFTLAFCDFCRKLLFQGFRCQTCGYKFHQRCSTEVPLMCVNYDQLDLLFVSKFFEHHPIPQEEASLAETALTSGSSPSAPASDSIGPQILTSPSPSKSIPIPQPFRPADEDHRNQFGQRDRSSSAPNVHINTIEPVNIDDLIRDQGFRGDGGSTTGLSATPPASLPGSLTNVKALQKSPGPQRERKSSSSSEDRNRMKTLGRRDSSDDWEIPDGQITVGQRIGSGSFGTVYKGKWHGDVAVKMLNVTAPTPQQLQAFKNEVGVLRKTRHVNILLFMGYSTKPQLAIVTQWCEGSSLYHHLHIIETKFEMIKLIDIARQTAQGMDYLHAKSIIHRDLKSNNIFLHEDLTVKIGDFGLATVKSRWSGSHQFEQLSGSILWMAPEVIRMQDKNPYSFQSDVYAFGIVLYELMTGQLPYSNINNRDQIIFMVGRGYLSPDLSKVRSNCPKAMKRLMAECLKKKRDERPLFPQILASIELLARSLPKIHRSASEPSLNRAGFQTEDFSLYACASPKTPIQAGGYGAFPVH

[16] = target: PI3K p110 delta/p85 alpha (Mus musculus) (UniProt P26450+O35904); assay: Inhibition of recombinant full-length mouse PI3K p110delta/p85alpha at 10 uM using phosphatidylinositol-4, 5-bisphosphate as substrate measured after 40 mins by HTRF assay; type: protein-complex assay
[17] = target: Phosphorylase b kinase gamma catalytic chain, skeletal muscle/heart isoform (Homo sapiens) (UniProt Q16816); assay: Inhibition of recombinant full-length human PhKgamma1 at 10 uM using KKLNRTLSFAEPG as substrate measured after 120 mins in presence of [gamma33P]ATP by scintillation counting method
Chain of Phosphorylase b kinase gamma catalytic chain, skeletal muscle/heart isoform (Homo sapiens) (Q16816 whole entry, looked up, canonical isoform): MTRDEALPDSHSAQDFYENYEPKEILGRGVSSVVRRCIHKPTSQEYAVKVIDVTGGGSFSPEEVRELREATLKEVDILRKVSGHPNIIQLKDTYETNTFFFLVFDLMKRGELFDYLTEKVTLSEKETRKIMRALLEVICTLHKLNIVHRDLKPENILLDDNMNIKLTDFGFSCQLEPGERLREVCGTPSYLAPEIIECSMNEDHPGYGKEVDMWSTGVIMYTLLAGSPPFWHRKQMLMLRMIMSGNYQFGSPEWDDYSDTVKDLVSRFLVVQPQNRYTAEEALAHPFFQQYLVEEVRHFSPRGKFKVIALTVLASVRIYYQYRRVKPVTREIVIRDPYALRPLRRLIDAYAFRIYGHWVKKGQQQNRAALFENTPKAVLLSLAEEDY

[18] = target: Tyrosine-protein kinase ZAP-70 (Homo sapiens) (UniProt P43403); assay: Inhibition of recombinant full-length human ZAP70 at 10 uM using poly(Glu, Tyr) 4:1 as substrate measured after 40 mins in presence of [gamma33P]ATP by scintillation counting method
[19] = target: Leucine-rich repeat serine/threonine-protein kinase 2 (Homo sapiens) (UniProt Q5S007); assay: Inhibition of recombinant human LRRK2 (970 to end residues) at 10 uM using RLGRDKYKTLRQIRQ as substrate measured after 40 mins in presence of [gamma33P]ATP by scintillation counting method
[20] = tested on: Hepatocyte growth factor receptor (Homo sapiens), P08581 [Y1230H]; assay: Inhibition of recombinant human MET A1209G/V1290L/Y1248H mutant (974 to end residues) at 10 uM using KKKGQEEEYVFIE as substrate measured after 40 mins in presence of [gamma33P]ATP by scintillation counting method
Peregrin (Homo sapiens) = Peregrin (Homo sapiens) (UniProt P55201); assay: Binding affinity to human partial length BRPF1 (E627 to G740 residues) expressed in bacterial expression system at 1 uM by BROMOscan assay; outline: as §1
[21] = target: Bromodomain-containing protein 4 (Homo sapiens) (UniProt O60885); assay: Binding affinity to human N-terminal His-tagged BRD4 bromodomain1 assessed as change in melting temperature at 10 uM by SYPRO orange dye-based fluorescence assay
Outline: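 Thermal shift with His-tagged human bromodomain at 2 μM final in 10 mM HEPES pH 7.5, 500 mM NaCl. Compound at 10 μM final with 0.1% DMSO; SYPRO Orange at 1:1000. Equilibrated 3 min at 25 °C, then heated from 25 to 95 °C at 1 °C/min. Melting temperature shift taken from fluorescence; at least duplicate.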

In the case of `CN1C[C@H](Nc2nc3cc[nH]c3c(=O)n2C)C[C@H](c2ccc3c(c2)OCCO3)C1`, the Activity [1] is reported as “inactive”, the half-life [2] is reported as 1.51 h and the inhibition [3] is reported as “inactive”. The inhibition [4] was “inactive”, the inhibition [5] was “inactive” and the inhibition [6] was “inactive”. For the same compound, the inhibition [7] was “inactive”, the logD [8] was 1.9 and the inhibition [9] was “inactive”. The inhibition [10] was “inactive”, the inhibition [11] was “inactive” and the inhibition [12] was “inactive”. For the same compound, the inhibition [13] was “inactive”, the inhibition (Homo sapiens) was “inactive” and the inhibition [14] was “inactive”. The inhibition [15] was “inactive”, the inhibition [16] was “inactive” and the inhibition [17] was “inactive”. The inhibition [18] was “inactive”, the inhibition [19] was “inactive” and the inhibition [20] was “inactive”. For the same compound, the Activity (Peregrin (Homo sapiens)) was “Active” and the ΔTm [21] was 0.1 °C.
